Measurements as given in article PMC5069309 (Clinical Pharmacokinetics, 2016).
Like-named read-outs stand apart in the source and are kept apart here.

Experiments:
[1] = assay type: in vivo; conditions: human, plasma, sc
Method in brief: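 Type 1 diabetic subjects dosed sc once daily for 4 weeks, from 0.6 mg/day rising 0.6 mg weekly to 0.6, 1.2 or 1.8 mg. Plasma taken pre-dose and 2–60 h after the final steady-state dose; sandwich ELISA with N- and C-terminal monoclonals, LLOQ 30 pmol/L. Non-compartmental: trapezoidal AUC, observed Cmax/tmax, CL/F = dose/AUC0–24 h, Vz/F = (CL/F)/λz.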

[2] = cited from earlier work

CCCCCCCCCCCCCCCC(=O)N[C@@H](CCC(=O)NCCCC[C@H](NC(=O)[C@H](C)NC(=O)[C@H](C)NC(=O)[C@H](CCC(N)=O)NC(=O)CNC(=O)[C@H](CCC(=O)O)NC(=O)[C@H](CC(C)C)NC(=O)[C@H](Cc1ccc(O)cc1)NC(=O)[C@H](CO)NC(=O)[C@H](CO)NC(=O)[C@@H](NC(=O)[C@H](CC(=O)O)NC(=O)[C@H](CO)NC(=O)[C@@H](NC(=O)[C@H](Cc1ccccc1)NC(=O)[C@@H](NC(=O)CNC(=O)[C@H](CCC(=O)O)NC(=O)[C@H](C)NC(=O)[C@@H](N)Cc1cnc[nH]1)[C@@H](C)O)[C@@H](C)O)C(C)C)C(=O)N[C@@H](CCC(=O)O)C(=O)N[C@@H](Cc1ccccc1)C(=O)N[C@H](C(=O)N[C@@H](C)C(=O)N[C@@H](Cc1c[nH]c2ccccc12)C(=O)N[C@@H](CC(C)C)C(=O)N[C@H](C(=O)N[C@@H](CCCNC(=N)N)C(=O)NCC(=O)N[C@@H](CCCNC(=N)N)C(=O)NCC(=O)O)C(C)C)[C@@H](C)CC)C(=O)O [Liraglutide, liraglutide]
Vd/F [1]: 27.4 L
Vd/F ([1]; 0.6 mg): 27 L
Vd/F ([1]; 1.2 mg): 26 L
Vd/F ([1]; 1.8 mg): 29.3 L
V z/F ([2]; healthy volunteers and subjects with T2D, previous studies): 11 to 17 L
CL/F ([2]; studies with healthy volunteers and subjects with T2D): 1.2 L/h
